# Data as given in ChEMBL document CHEMBL1126276, “Synthesis and antimalarial properties of 1-imino derivatives of 7-chloro-3-substituted-3,4-dihydro-1,9(2H,10H)-acridinediones and related structures” (J Med Chem, 1992).
# Values joined by “and” are separate entries in the source; they are usually repeats but may differ in a detail not shown here. Equal values may be shown once.
# What was measured:
# Assay type in all cases: functional
# Plasmodium berghei [1] = test: Antimalarial activity in Plasmodium berghei infected mice (Mus musculus) after subcutaneous 160 mg/kg dose
# Method in brief: (§1)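 Normal drug-sensitive P. berghei strain in mice. Compound dissolved or suspended in sesame or peanut oil, given parenterally as a single subcutaneous dose 72 h postinfection.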
# Plasmodium berghei [2] = test: (§2) Antimalarial activity in Plasmodium berghei infected mice (Mus musculus) after 40 mg/kg subcutaneous dose; method in brief: as §1
# Plasmodium berghei [3] = test: Antimalarial activity in Plasmodium berghei infected mice (Mus musculus) after subcutaneous 640 mg/kg dose; method in brief: as §1
# Plasmodium berghei [4] = test: Antimalarial activity in Plasmodium berghei infected mice (Mus musculus) after subcutaneous 320 mg/kg dose; method in brief: as §1
# Plasmodium berghei [5] = test: (§3) Antimalarial activity in Plasmodium berghei infected mice (Mus musculus) after 80 mg/kg subcutaneous dose; method in brief: as §1
# Plasmodium berghei [6] = test: Antimalarial activity in Plasmodium berghei infected mice (Mus musculus) after 20 mg/kg subcutaneous dose
# Method in brief: (§4)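 […] in mice infected with a normal drug-sensitive P. berghei strain. Compound dissolved or suspended in sesame or peanut oil, given as a single subcutaneous dose 72 h postinfection.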
# Plasmodium berghei [7] = test: as §2; method in brief: as §4; remark: listed apart in the source
# Plasmodium berghei [8] = test: as §3; method in brief: as §4; remark: listed apart in the source
# Plasmodium berghei [9] = test: Antimalarial activity in Plasmodium berghei infected mice (Mus musculus) after 160 mg/kg subcutaneous dose; method in brief: as §4
# Plasmodium berghei [10] = test: Antimalarial activity Plasmodium berghei infected mice (Mus musculus) after 640 mg/kg subcutaneous dose; method in brief: as §4
smiles,measurement,setting,value
CC(C/N=C1\CC(c2ccc(C(F)(F)F)cc2)Cc2nc3ccc(Cl)cc3c(O)c21)N(C)C (stereo unspecified),No. of cured mice,Plasmodium berghei [1],5
same,No. of cured mice,Plasmodium berghei [2],5
same,No. of cured mice,Plasmodium berghei [3],5
CN(C)CCC/N=C1\CC(c2ccc(Cl)c(C(F)(F)F)c2)Cc2nc3ccc(Cl)cc3c(O)c21 (stereo unspecified),No. of cured mice,Plasmodium berghei [1],5
same,No. of cured mice,Plasmodium berghei [4],5
same,No. of cured mice,Plasmodium berghei [2],4
same,No. of cured mice,Plasmodium berghei [3],5
same,No. of cured mice,Plasmodium berghei [5],5
same,Delta mean survival time,Plasmodium berghei [6],7.5
same,Delta mean survival time,Plasmodium berghei [7],8.7
CCN(CC/N=C1\CC(c2ccc(Cl)c(Cl)c2)Cc2c1c(=O)c1cc(Cl)ccc1n2O)CC(C)(C)O (stereo unspecified),No. of cured mice,Plasmodium berghei [1],5
same,No. of cured mice,Plasmodium berghei [4],5
same,No. of cured mice,Plasmodium berghei [5],4
same,Delta mean survival time,Plasmodium berghei [6],6.3
same,Delta mean survival time,Plasmodium berghei [8],8
same,Delta mean survival time,Plasmodium berghei [7],8.2
CC1C(=O)c2c(nc3ccc(Cl)cc3c2O)CC1c1ccc(Cl)c(Cl)c1 (stereo unspecified),No. of cured mice,Plasmodium berghei [1],5
same,No. of cured mice,Plasmodium berghei [4],5
same,No. of cured mice,Plasmodium berghei [2],3
same,No. of cured mice,Plasmodium berghei [3],5
same,No. of cured mice,Plasmodium berghei [5],5
same,Delta mean survival time,Plasmodium berghei [6],8.2
same,Delta mean survival time,Plasmodium berghei [7],10.8
CN(C)CCC/N=C1\CC(c2cccc(C(F)(F)F)c2)Cc2nc3ccc(Cl)cc3c(O)c21 (stereo unspecified),No. of cured mice,Plasmodium berghei [1],5
same,No. of cured mice,Plasmodium berghei [4],5
same,No. of cured mice,Plasmodium berghei [3],5
same,No. of cured mice,Plasmodium berghei [5],1
same,Delta mean survival time,Plasmodium berghei [8],14.6
same,Delta mean survival time,Plasmodium berghei [7],6.6
CN(C)CCC/N=C1\CC(c2ccccc2C(F)(F)F)Cc2c1c(=O)c1cc(Cl)ccc1n2O (stereo unspecified),No. of cured mice,Plasmodium berghei [1],4
same,No. of cured mice,Plasmodium berghei [4],5
same,No. of cured mice,Plasmodium berghei [3],5
same,No. of cured mice,Plasmodium berghei [5],1
same,Delta mean survival time,Plasmodium berghei [9],8
same,Delta mean survival time,Plasmodium berghei [8],7.5
same,Delta mean survival time,Plasmodium berghei [7],5.8
CC1C(=O)c2c(n(O)c3ccc(Cl)cc3c2=O)CC1c1ccc(C(F)(F)F)cc1 (stereo unspecified),No. of cured mice,Plasmodium berghei [1],5
same,No. of cured mice,Plasmodium berghei [4],5
same,No. of cured mice,Plasmodium berghei [3],5
same,No. of cured mice,Plasmodium berghei [5],2
same,Delta mean survival time,Plasmodium berghei [6],5.2
same,Delta mean survival time,Plasmodium berghei [8],14.1
same,Delta mean survival time,Plasmodium berghei [7],7.8
CCCCNCCC/N=C1\CC(c2ccc(Cl)c(Cl)c2)Cc2c1c(=O)c1cc(Cl)ccc1n2O (stereo unspecified),No. of cured mice,Plasmodium berghei [1],4
same,No. of cured mice,Plasmodium berghei [4],5
same,No. of cured mice,Plasmodium berghei [3],5
same,No. of cured mice,Plasmodium berghei [5],1
same,Delta mean survival time,Plasmodium berghei [9],10.6
same,Delta mean survival time,Plasmodium berghei [6],4.4
same,Delta mean survival time,Plasmodium berghei [8],9.1
same,Delta mean survival time,Plasmodium berghei [7],9.4
NCC/N=C1\CC(c2ccc(Cl)cc2Cl)Cc2nc3ccc(Cl)cc3c(O)c21 (stereo unspecified),No. of cured mice,Plasmodium berghei [1],5
same,No. of cured mice,Plasmodium berghei [2],5
same,No. of cured mice,Plasmodium berghei [3],5
O=c1c2c(n(O)c3ccc(Cl)cc13)CC(c1ccc(Cl)c(Cl)c1)C/C2=N\CCCN(CCO)CCO (stereo unspecified),No. of cured mice,Plasmodium berghei [1],4
same,No. of cured mice,Plasmodium berghei [4],5
same,No. of cured mice,Plasmodium berghei [3],5
same,No. of cured mice,Plasmodium berghei [5],1
same,Delta mean survival time,Plasmodium berghei [9],10.6
same,Delta mean survival time,Plasmodium berghei [6],1.2
same,Delta mean survival time,Plasmodium berghei [8],7.9
same,Delta mean survival time,Plasmodium berghei [7],5.6
CCN(CCO)CCC/N=C1\CC(c2ccc(Cl)c(Cl)c2)Cc2c1c(=O)c1cc(Cl)ccc1n2O (stereo unspecified),No. of cured mice,Plasmodium berghei [1],3
same,No. of cured mice,Plasmodium berghei [4],5
same,No. of cured mice,Plasmodium berghei [3],5
same,No. of cured mice,Plasmodium berghei [5],1
same,Delta mean survival time,Plasmodium berghei [9],10.1
same,Delta mean survival time,Plasmodium berghei [8],9.6
same,Delta mean survival time,Plasmodium berghei [7],8.6
CCN(CC)CCC/N=C1\CC(c2ccc(Cl)c(Cl)c2)Cc2c1c(=O)c1cc(Cl)ccc1n2O (stereo unspecified),No. of cured mice,Plasmodium berghei [1],4
same,No. of cured mice,Plasmodium berghei [4],5
same,No. of cured mice,Plasmodium berghei [3],5
same,No. of cured mice,Plasmodium berghei [5],2
same,Delta mean survival time,Plasmodium berghei [9],12.7
same,Delta mean survival time,Plasmodium berghei [6],5.8
same,Delta mean survival time,Plasmodium berghei [8],11.7
same,Delta mean survival time,Plasmodium berghei [7],3.5
CC1/C(=N\CCCN(C)C)c2c(nc3ccc(Cl)cc3c2O)CC1c1ccc(Cl)c(Cl)c1 (trans isomer),No. of cured mice,Plasmodium berghei [1],5
same,No. of cured mice,Plasmodium berghei [4],5
same,No. of cured mice,Plasmodium berghei [2]; 40 mg/kg,1
same,No. of cured mice,Plasmodium berghei [5],4
same,Delta mean survival time,Plasmodium berghei [6]; 20 mg/kg,5.3
same,Delta mean survival time,Plasmodium berghei [8]; 80 mg/kg,15
same,Delta mean survival time,Plasmodium berghei [7]; 40 mg/kg,7.2
O=C1CC(c2ccc(C(F)(F)F)cc2)Cc2c1c(=O)c1c(Cl)c(Cl)ccc1n2O (stereo unspecified),No. of cured mice,Plasmodium berghei [1],2
same,No. of cured mice,Plasmodium berghei [4],3
same,No. of cured mice,Plasmodium berghei [3],2
same,Delta mean survival time,Plasmodium berghei [9],7
same,Delta mean survival time,Plasmodium berghei [6],4.5
same,Delta mean survival time,Plasmodium berghei [10]; 640 mg/kg,9.8 and 7
same,Delta mean survival time,Plasmodium berghei [8],7.8
same,Delta mean survival time,Plasmodium berghei [7],7
C=CCn1c2c(c(=O)c3cc(Cl)ccc31)C(=O)CC(c1ccc(C(F)(F)F)cc1)C2 (stereo unspecified),No. of cured mice,Plasmodium berghei [2],1
same,No. of cured mice,Plasmodium berghei [3],4
same,Delta mean survival time,Plasmodium berghei [9],12.6
same,Delta mean survival time,Plasmodium berghei [10],15
same,Delta mean survival time,Plasmodium berghei [7],8.5
CCCCN(CCCC)CC/N=C1\CC(c2cccc(C(F)(F)F)c2)Cc2c1c(=O)c1cc(Cl)ccc1n2O (stereo unspecified),No. of cured mice,Plasmodium berghei [1],3
same,No. of cured mice,Plasmodium berghei [4],5
same,No. of cured mice,Plasmodium berghei [2],1
same,No. of cured mice,Plasmodium berghei [3],5
same,Delta mean survival time,Plasmodium berghei [9],11.6
same,Delta mean survival time,Plasmodium berghei [6],5.4
same,Delta mean survival time,Plasmodium berghei [8],7
same,Delta mean survival time,Plasmodium berghei [7],9.6
CN(C)CCC/N=C1/c2c([nH]c3ccc(Cl)cc3c2=O)CC(c2ccc(Cl)c(Cl)c2)C1c1ccccc1 (stereo unspecified),No. of cured mice,Plasmodium berghei [1],2
same,No. of cured mice,Plasmodium berghei [4],5
same,No. of cured mice,Plasmodium berghei [3],5
same,No. of cured mice,Plasmodium berghei [5],1
same,Delta mean survival time,Plasmodium berghei [9],12.2
same,Delta mean survival time,Plasmodium berghei [6],3.1
same,Delta mean survival time,Plasmodium berghei [8],14.2
same,Delta mean survival time,Plasmodium berghei [7],7.7
CC(C/N=C1\CC(c2cccc(C(F)(F)F)c2)Cc2c1c(=O)c1cc(Cl)ccc1n2O)N(C)C (stereo unspecified),No. of cured mice,Plasmodium berghei [1],2
same,No. of cured mice,Plasmodium berghei [4],5
same,No. of cured mice,Plasmodium berghei [2],1
same,No. of cured mice,Plasmodium berghei [3],5
same,Delta mean survival time,Plasmodium berghei [9],8.6
same,Delta mean survival time,Plasmodium berghei [6],4
same,Delta mean survival time,Plasmodium berghei [8],9.2
same,Delta mean survival time,Plasmodium berghei [7],11.9
CCN(CC)CCCCCCC/N=C1\CC(c2ccc(C(F)(F)F)cc2)Cc2nc3ccc(Cl)cc3c(O)c21 (stereo unspecified),No. of cured mice,Plasmodium berghei [1],3
same,No. of cured mice,Plasmodium berghei [2],4
same,No. of cured mice,Plasmodium berghei [3],3
same,Delta mean survival time,Plasmodium berghei [9],23.1
same,Delta mean survival time,Plasmodium berghei [10],0.1
same,Delta mean survival time,Plasmodium berghei [7],9.6
CCCCNC(CC)C/N=C1\CC(c2cccc(C(F)(F)F)c2)Cc2c1c(=O)c1cc(Cl)ccc1n2O (stereo unspecified),No. of cured mice,Plasmodium berghei [1],5
same,No. of cured mice,Plasmodium berghei [4],5
same,No. of cured mice,Plasmodium berghei [3],5
same,No. of cured mice,Plasmodium berghei [5],1
same,Delta mean survival time,Plasmodium berghei [6],5.6
same,Delta mean survival time,Plasmodium berghei [8],10.9
same,Delta mean survival time,Plasmodium berghei [7],6.8
CCN(CC)CCCC(C)/N=C1\CC(c2ccc(Cl)c(Cl)c2)Cc2c1c(=O)c1cc(Cl)ccc1n2O (stereo unspecified),No. of cured mice,Plasmodium berghei [1],5
same,No. of cured mice,Plasmodium berghei [4],5
same,No. of cured mice,Plasmodium berghei [2],1
same,No. of cured mice,Plasmodium berghei [3],5
same,No. of cured mice,Plasmodium berghei [5],1
same,Delta mean survival time,Plasmodium berghei [8],9.6
same,Delta mean survival time,Plasmodium berghei [7],6.1
CC1C(=O)c2c(nc3ccc(Cl)cc3c2O)CC1c1ccc(C(F)(F)F)cc1 (stereo unspecified),No. of cured mice,Plasmodium berghei [1],2
same,No. of cured mice,Plasmodium berghei [4],5
same,No. of cured mice,Plasmodium berghei [3],4
same,Delta mean survival time,Plasmodium berghei [9],12.8
same,Delta mean survival time,Plasmodium berghei [6],3.9
same,Delta mean survival time,Plasmodium berghei [10],8.8
same,Delta mean survival time,Plasmodium berghei [8],7.5
same,Delta mean survival time,Plasmodium berghei [7],5.7
CCN(CC)CC/N=C1\CC(c2ccc(C(F)(F)F)cc2)Cc2nc3ccc(Cl)cc3c(O)c21 (stereo unspecified),No. of cured mice,Plasmodium berghei [1],5
same,No. of cured mice,Plasmodium berghei [2],3
same,No. of cured mice,Plasmodium berghei [3],5
same,Delta mean survival time,Plasmodium berghei [7],17.6
CN(C)CCC/N=C1\CC(c2ccc(C3CCCCC3)cc2)Cc2nc3ccc(Cl)cc3c(O)c21 (stereo unspecified),No. of cured mice,Plasmodium berghei [1],2
same,No. of cured mice,Plasmodium berghei [4],5
same,No. of cured mice,Plasmodium berghei [3],3
same,Delta mean survival time,Plasmodium berghei [9],10.3
same,Delta mean survival time,Plasmodium berghei [6],2.8
same,Delta mean survival time,Plasmodium berghei [10],9.6
same,Delta mean survival time,Plasmodium berghei [8],7.2
same,Delta mean survival time,Plasmodium berghei [7],7
